Legend:
[1] = folding enthalpy; higher = less favourable; fluorescence melt of hairpins on a sequencing array, two-state fit; conditions: sodium 0.088 M
Outline: (§1)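 Hairpins were imaged by Cy3 fluorescence on a sequenced MiSeq flow cell with annealed Cy3 and quencher oligos, in 50 mM Na-HEPES pH 8.0, 25 mM NaCl, in 2.5 °C steps up to 60 °C. Bootstrapped two-state fits of normalised signals gave melting temperature and folding enthalpy. Four replicates were combined by inverse variance, and fitted temperatures were raised by 9.35 °C to match UV melts.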

[2] = melting temperature; fluorescence melt of hairpins on a sequencing array, two-state fit, raised by 9.35 °C to match UV melts; conditions: sodium 0.088 M
Outline: as §1

Row | Sequence | folding enthalpy [1] | Tm [2]
1 | GCGGACCCGAAAGGGCGC (((..(((....)))))) | -18 kcal/mol | 59.5 °C
2 | GCGGACGAAAGTCGACGC ((((((....)))..))) | -27.3 kcal/mol | 54.8 °C
3 | GCGGACGCGAAAGCGCGC (((..(((....)))))) | -17.1 kcal/mol | 62 °C
4 | GCGGACGGAAACGTTCGC (((.(((....))).))) | -44.9 kcal/mol | 64.2 °C
5 | GCGGACTCGAAAGAGCGC (((..(((....)))))) | -22.9 kcal/mol | 51 °C
6 | GCGGACTGCCGC ((((....)))) | -24.5 kcal/mol | 54.5 °C
7 | GCGGAGAACCGC ((((....)))) | -22.7 kcal/mol | 51.1 °C
8 | GCGGAGACCGC ((((...)))) | -24.4 kcal/mol | 53.2 °C
9 | GCGGAGCGAAAGCCCGGC ((.(.((....)).).)) | -10.5 kcal/mol | 53.5 °C
10 | GCGGAGCGAAAGCTCGGC ((.((((....)))).)) | -17.8 kcal/mol | 65.1 °C
11 | GCGGAGCGAAAGCTGTGC ((..(((....)))..)) | -14.2 kcal/mol | 51 °C
12 | GCGGAGGCCCGC ((((....)))) | -17.4 kcal/mol | 53.8 °C
13 | GCGGAGGGAAACCCCCAC (.((.((....)).)).) | -7.96 kcal/mol | 22.4 °C
14 | GCGGAGGGAAACCTCCAC (.(((((....))))).) | -15.4 kcal/mol | 45.7 °C
15 | GCGGAGGGAAACCTCTGC ((.((((....)))).)) | -40.3 kcal/mol | 58.2 °C
16 | GCGGATATCCGC ((((....)))) | -33.9 kcal/mol | 56.7 °C
17 | GCGGCAAACCGC ((((....)))) | -27.8 kcal/mol | 55.8 °C
18 | GCGGCAACGAAAGTTCGC (((..(((....)))))) | -21.3 kcal/mol | 45.1 °C
19 | GCGGCACACCGC ((((....)))) | -25.5 kcal/mol | 57.5 °C
20 | GCGGCAGCCGC ((((...)))) | -10.9 kcal/mol | 61.7 °C
21 | GCGGCATACCGC ((((....)))) | -32 kcal/mol | 58.3 °C
22 | GCGGCATCCCGC ((((....)))) | -20.7 kcal/mol | 56.4 °C
23 | GCGGCCCGCCGC ((((....)))) | -16.9 kcal/mol | 68.7 °C
24 | GCGGCCGAAAGGCGTCGC ((((((....)))..))) | -17.4 kcal/mol | 59.3 °C
25 | GCGGCCGAAAGGCTACGC ((((((....)))..))) | -19.6 kcal/mol | 61.1 °C

Row | Sequence | folding enthalpy [1] | Tm [2]
26 | GCGGCCGAAAGGCTCCGC ((((((....)))..))) | -16.8 kcal/mol | 53.8 °C
27 | GCGGCCGCCCGC ((((....)))) | -17.1 kcal/mol | 63.2 °C
28 | GCGGCGCGAAAGCACTGC ((.(.((....)).).)) | -29 kcal/mol | 54.6 °C
29 | GCGGCGCGAAAGCAGCGC (((..((....))..))) | -27.4 kcal/mol | 68.1 °C
30 | GCGGCGCGAAAGCATCGC (((..((....))..))) | -22.6 kcal/mol | 61.4 °C
31 | GCGGCGCGAAAGCCCAGC ((.(.((....)).).)) | -15.3 kcal/mol | 53 °C
32 | GCGGCGCGAAAGCGTGGC ((..(((....)))..)) | -20.7 kcal/mol | 62 °C
33 | GCGGCGCGAAAGCTACGC (((..((....))..))) | -28.9 kcal/mol | 61.8 °C
34 | GCGGCGCGAAAGCTCAGC ((.(.((....)).).)) | -19.2 kcal/mol | 56.7 °C
35 | GCGGCGCGAAAGCTCTGC ((.(.((....)).).)) | -22.9 kcal/mol | 47.4 °C
36 | GCGGCGGACCGC ((((....)))) | -22.6 kcal/mol | 54.9 °C
37 | GCGGCGGCCGC ((((...)))) | -22.6 kcal/mol | 61.3 °C
38 | GCGGCGTTCCGC ((((....)))) | -14.8 kcal/mol | 54.1 °C
39 | GCGGCTCTCCGC ((((....)))) | -26.3 kcal/mol | 55.6 °C
40 | GCGGCTGGAAACAGCTGC ((.((((....)))).)) | -39.1 kcal/mol | 63.6 °C
41 | GCGGGAACCCGC ((((....)))) | -26 kcal/mol | 67.8 °C
42 | GCGGGACCGAAAGGTCGC (((..(((....)))))) | -11.5 kcal/mol | 56.3 °C
43 | GCGGGAGGAAACCCCCGC (((((.(....).))))) | -37.9 kcal/mol | 60.2 °C
44 | GCGGGAGGAAACTCCTGC ((.((((....)))).)) | -39 kcal/mol | 58.1 °C
45 | GCGGGCGAAAGCCATCGC ((((((....)))..))) | -21.1 kcal/mol | 52.8 °C
46 | GCGGGCGAAAGCCTTCGC ((((((....)))..))) | -15.7 kcal/mol | 50.1 °C
47 | GCGGGCTCCGC ((((...)))) | -21.6 kcal/mol | 58.5 °C
48 | GCGGGGCGAAAGCCTTGC ((..(((....)))..)) | -18 kcal/mol | 58.4 °C
49 | GCGGGGCGAAAGCGCAGC ((.(.((....)).).)) | -23.5 kcal/mol | 59.5 °C
50 | GCGGGGCGAAAGCTTCGC (((..((....))..))) | -35.3 kcal/mol | 63 °C

Row | Sequence | folding enthalpy [1] | Tm [2]
51 | GCGGGGCTCCGC ((((....)))) | -26.7 kcal/mol | 67.4 °C
52 | GCGGGGGCGAAAGCCCGC (((..(((....)))))) | -11.4 kcal/mol | 65.1 °C
53 | GCGGGGGGAAACCCTCGC (((.(((....))).))) | -38 kcal/mol | 61.6 °C
54 | GCGGGGGGCCGC ((((....)))) | -13.5 kcal/mol | 60.7 °C
55 | GCGGGGTGCCGC ((((....)))) | -26.3 kcal/mol | 61.2 °C
56 | GCGGGTGCGAAAGCACGC (((..(((....)))))) | -10.3 kcal/mol | 55.7 °C
57 | GCGGTACGAAAGTACGC (((.(((....)))))) | -26.4 kcal/mol | 60.7 °C
58 | GCGGTACGCCGC ((((....)))) | -13.5 kcal/mol | 67 °C
59 | GCGGTAGGAAACTACTGC ((.((((....)))).)) | -34.8 kcal/mol | 52.2 °C
60 | GCGGTAGGCCGC ((((....)))) | -17.4 kcal/mol | 63.7 °C
61 | GCGGTAGTCCGC ((((....)))) | -21.9 kcal/mol | 58.8 °C
62 | GCGGTATTCCGC ((((....)))) | -30.6 kcal/mol | 56.4 °C
63 | GCGGTCATCCGC ((((....)))) | -26.7 kcal/mol | 59.3 °C
64 | GCGGTCCTCCGC ((((....)))) | -28 kcal/mol | 58.5 °C
65 | GCGGTCGAAAGACAACGC ((((((....)))..))) | -27.7 kcal/mol | 56.6 °C
66 | GCGGTCGAAAGACACGC ((((((....))).))) | -27.4 kcal/mol | 61.8 °C
67 | GCGGTCGAAAGACTCCGC ((((((....)))..))) | -25.4 kcal/mol | 50.7 °C
68 | GCGGTCTGCCGC ((((....)))) | -22.7 kcal/mol | 62.1 °C
69 | GCGGTGAACCGC ((((....)))) | -30 kcal/mol | 61.1 °C
70 | GCGGTGCGAAAGCAGAGC ((..(((....)))..)) | -33 kcal/mol | 63.5 °C
71 | GCGGTGCGAAAGCCTCGC (((..((....))..))) | -22.2 kcal/mol | 59.1 °C
72 | GCGGTGCGAAAGCGTCGC (((..((....))..))) | -32.6 kcal/mol | 65.1 °C
73 | GCGGTGCGAAAGCTGCGC (((..((....))..))) | -32.1 kcal/mol | 64.2 °C
74 | GCGGTGTCCCGC ((((....)))) | -32.1 kcal/mol | 56.5 °C
75 | GCGGTGTCGAAAGACCGC (((..(((....)))))) | -30.4 kcal/mol | 58.9 °C

Row | Sequence | folding enthalpy [1] | Tm [2]
76 | GCGGTTAGCCGC ((((....)))) | -24.3 kcal/mol | 62.4 °C
77 | GCGGTTCCCCGC ((((....)))) | -21 kcal/mol | 60.8 °C
78 | GCGGTTCTCCGC ((((....)))) | -31.9 kcal/mol | 58.3 °C
79 | GCGGTTGGAAACAACCAC (.(((((....))))).) | -14.8 kcal/mol | 44.8 °C
80 | GCGGTTGGAAACAACTGC ((.((((....)))).)) | -46.5 kcal/mol | 55.6 °C
81 | GCGGTTTCCGC ((((...)))) | -29.4 kcal/mol | 60.5 °C
82 | GCGGTTTCGAAAGAACGC (((..(((....)))))) | -26.5 kcal/mol | 44.8 °C
83 | GCGTAAACACGC ((((....)))) | -19.5 kcal/mol | 50.4 °C
84 | GCGTAAATACGC ((((....)))) | -25.4 kcal/mol | 50 °C
85 | GCGTAACCGAAAGGTCGC (((..(((....)))))) | -34.2 kcal/mol | 53 °C
86 | GCGTAACGAAAGTTCCGC (((.(((....))).))) | -33.4 kcal/mol | 52.7 °C
87 | GCGTAAGCACGC ((((....)))) | -9.59 kcal/mol | 59.6 °C
88 | GCGTACACGAAAGTGCGC (((..(((....)))))) | -26.4 kcal/mol | 52.8 °C
89 | GCGTACCGAAAGGTCCGC (((.(((....))).))) | -49.9 kcal/mol | 58.2 °C
90 | GCGTACGAAAGTACTCGC ((((((....)))..))) | -15.6 kcal/mol | 46.5 °C
91 | GCGTACGAAAGTAGACGC ((((((....)))..))) | -25.3 kcal/mol | 51.8 °C
92 | GCGTACGAAAGTAGGCGC ((((((....)))..))) | -30 kcal/mol | 56 °C
93 | GCGTACGAAAGTAGTCGC ((((((....)))..))) | -25.1 kcal/mol | 45.3 °C
94 | GCGTACGAAAGTATTCGC ((((((....)))..))) | -25.5 kcal/mol | 40.7 °C
95 | GCGTACGCACGC ((((....)))) | -17.1 kcal/mol | 56.9 °C
96 | GCGTACGGAAACGTATGC ((.((((....)))).)) | -40.1 kcal/mol | 55.9 °C
97 | GCGTACTACGC ((((...)))) | -24.6 kcal/mol | 55.2 °C

Reference: the array DNA melting data of Ke et al. (doi:10.1101/2024.01.08.574731)
